Screening results as filed in PubChem BioAssay.
This is a sample that favours compounds with a hit; in the whole collection about 9.8% have one here.
WT yeast gro inh = growth inhibition of WT yeast, mitochondrial fusion screen; inhibition, % at 10 µM; mitochondrial fusion phenotypic screen, WT strain; 2.1% of 190,000 active; AID 1362; in the data active = inhibition above about 58%; tested in S. cerevisiae
PMI activator = phosphomannose isomerase (human) activation | purified human PMI, coupled resazurin fluorescence, 20 min; stronger effect = higher value; 1 = vehicle control, 0 substrate-free wells | activation factor at 20 µM | 0.005% of 190,000 active | P34949;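 active = activation factor of 2 or more at 20 µM, relative to plate controls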
Target sequence (P34949 whole entry, looked up): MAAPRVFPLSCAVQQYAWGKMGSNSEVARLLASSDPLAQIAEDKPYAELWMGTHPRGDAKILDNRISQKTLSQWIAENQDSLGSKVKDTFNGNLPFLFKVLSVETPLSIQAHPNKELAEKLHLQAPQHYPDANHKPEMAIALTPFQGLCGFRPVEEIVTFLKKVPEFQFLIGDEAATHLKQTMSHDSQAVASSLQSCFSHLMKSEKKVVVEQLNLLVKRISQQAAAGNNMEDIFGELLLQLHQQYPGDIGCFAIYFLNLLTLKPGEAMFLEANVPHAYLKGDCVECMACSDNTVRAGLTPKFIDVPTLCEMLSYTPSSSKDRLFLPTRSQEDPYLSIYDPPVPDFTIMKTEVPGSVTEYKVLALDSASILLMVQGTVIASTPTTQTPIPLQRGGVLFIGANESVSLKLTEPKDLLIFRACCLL
PMI act satM6P = increases human PMI activity with near-saturating mannose 6-phosphate. P34949. coupled PMI enzyme assay, resazurin fluorescence, 20 min; stronger effect = higher value; 1 = untreated enzyme, 0 = substrate-free blank. activation factor at 20 µM. 0.34% of 190,000 active;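 active = activation factor of 2 or more at 20 µM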
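Test system: human phosphomannose isomerase with PGI, G6PDH, diaphorase coupling enzymes; amount: 15 ng/mL PMI; incubation: enzyme reaction with compound 20 min at room temperature; technique: resorufin fluorescence (Ex 544/Em 590 nm) from resazurin via diaphorase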
Lmaj promast = reduces viability of Leishmania major promastigotes. resazurin fluorescence viability. inhibition, % at 10 µM. 9% of 200,000 active. AID 1063; in the data active = inhibition above about 50%;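 also: promastigotes grown with compound for 44 hours at 28 °C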
m-calpain inh = blocks pig calpain II enzyme activity. purified calpain II, fluorogenic peptide substrate, 30 min. inhibition, % at 16 µM. 0.37% of 220,000 active. AID 1236;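 active = inhibition above about 50%, limit read from the data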
Rad51 HR inh = Rad51 (human) homologous recombination inhibition | hRad51 DNA strand exchange, fluorescence dequenching | Q06609 | inhibition, % at 10 µM | AID 1385 | 0.085% of 200,000 active;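 active = inhibition above 40% at the single screening dose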
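Test system: preformed human Rad51 ssDNA filaments. Compound dosing: single dose, 10 µM final compound. Incubation: filaments 15 min 37 °C, then compound 30 min. Technique: FRET fluorescence dequenching, excitation 485 nm, emission 520 nm. Read-out basis: percent inhibition from fluorescence, normalised to plate control and blank means. Benchmarks: plate controls and plate blanks.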
Lmaj promast 1uM = blocks Leishmania major promastigote growth at 1 uM, repeat screen; shares compounds with Lmaj promast; L. major promastigote growth, resazurin fluorescence, 48 h; inhibition, % at 1 µM; 13% of 1,100 active; AID 1258;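 active = inhibition above about 50% in both repeat tests, limit read from the data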
A number is an active result.

`C(=C\c1nccc2c1[nH]c1ccccc12)/c1ccccc1` gave m-calpain inh inactive and Rad51 HR inh inactive.
For COc1ccc(CCNC(=O)c2cccc(S(=O)(=O)N3CCCCC3)c2)cc1 the results were WT yeast gro inh inactive, PMI activator inactive, PMI act satM6P inactive, Lmaj promast inactive, m-calpain inh inactive and Rad51 HR inh inactive.
For Cc1c(-c2ccccc2)c(P(=O)(N2CCOCC2)N2CCOCC2)c2ccccn12 the results were WT yeast gro inh inactive, PMI activator inactive, PMI act satM6P inactive, Lmaj promast 55, m-calpain inh inactive, Rad51 HR inh inactive and Lmaj promast 1uM inactive.
CCn1c(NC(=O)c2ccccc2F)c(-c2cccs2)c(=O)c2ccccc21 was read as m-calpain inh inactive and Rad51 HR inh inactive.
Screening O=C(O)c1cc(N/N=C/C=C/c2ccccc2)ccc1Cl returned WT yeast gro inh inactive, PMI activator inactive, PMI act satM6P inactive, Lmaj promast inactive, m-calpain inh inactive and Rad51 HR inh inactive.
Screening CCN(CCO)Cc1csc2cccc(Br)c12 returned WT yeast gro inh inactive, PMI activator inactive, PMI act satM6P inactive, Lmaj promast inactive and m-calpain inh inactive.
`CSc1c2c(nc3ncnn13)CCC2` gave WT yeast gro inh inactive, PMI activator inactive, PMI act satM6P inactive, Lmaj promast 51, m-calpain inh inactive, Rad51 HR inh inactive and Lmaj promast 1uM inactive.
Screening CCOc1ccc(NC(=O)C2CC=CCC2C(=O)O)cc1 (stereo not drawn) returned WT yeast gro inh inactive, PMI activator inactive, PMI act satM6P inactive, Lmaj promast inactive, m-calpain inh inactive and Rad51 HR inh inactive.
Screening CCn1c(N2CCN(S(=O)(=O)c3ccc(Cl)cc3)CC2)nc2ccccc21 returned WT yeast gro inh inactive, PMI activator inactive, PMI act satM6P inactive, Lmaj promast 81, m-calpain inh inactive, Rad51 HR inh inactive and Lmaj promast 1uM inactive.
Screening CC(=O)Nc1ccc(S(=O)(=O)N2CCN(c3cc4c(cc3[N+](=O)[O-])n(C)c(=O)n4C)CC2)cc1 returned WT yeast gro inh inactive, PMI activator inactive, PMI act satM6P inactive, Lmaj promast inactive, m-calpain inh inactive and Rad51 HR inh inactive.
`S=C(Nc1ccc(Cl)c(Cl)c1)NC1CCCCC1` gave WT yeast gro inh inactive, PMI activator inactive, PMI act satM6P inactive, Lmaj promast inactive, m-calpain inh inactive and Rad51 HR inh inactive.
Cc1c(Cl)cccc1NC(=O)c1ccc(OCC(=O)NCc2ccccc2)cc1 was read as WT yeast gro inh inactive, PMI activator inactive, PMI act satM6P inactive, Lmaj promast inactive, m-calpain inh inactive and Rad51 HR inh inactive.
Screening O=c1cc(N2CCCCC2)nc2n1CCCS2 returned WT yeast gro inh inactive, PMI activator inactive, PMI act satM6P inactive, Lmaj promast 71, m-calpain inh inactive, Rad51 HR inh inactive and Lmaj promast 1uM inactive.
Screening CC(=O)NC1=NN(C(C)=O)C(C)(c2ccc3ccccc3c2)S1 (stereo not drawn) returned WT yeast gro inh inactive, PMI activator inactive, PMI act satM6P inactive, Lmaj promast 60, m-calpain inh inactive, Rad51 HR inh inactive and Lmaj promast 1uM inactive.
`O=C(Cn1cnc([N+](=O)[O-])c1)Nc1cc(Oc2ccc(Cl)cc2Cl)cc([N+](=O)[O-])c1` gave WT yeast gro inh inactive, PMI activator inactive, PMI act satM6P inactive, Lmaj promast 100, m-calpain inh inactive, Rad51 HR inh inactive and Lmaj promast 1uM 62.
Screening Cc1cc(OCCN2CCCCC2)nc2ccccc12 returned PMI activator inactive, PMI act satM6P inactive, Lmaj promast 89, m-calpain inh inactive, Rad51 HR inh inactive and Lmaj promast 1uM inactive.
Screening CSc1cccc(CN2CCCC(CO)(Cc3cccc(Cl)c3)C2)c1 (stereo not drawn) returned WT yeast gro inh inactive, Lmaj promast inactive, m-calpain inh inactive and Rad51 HR inh inactive.
O=C(CCn1cnnn1)Nc1ccc(F)cc1 was read as WT yeast gro inh inactive, PMI activator inactive, PMI act satM6P inactive, Lmaj promast inactive, m-calpain inh inactive and Rad51 HR inh inactive.
`COc1ccc(OC)c(-c2cc(C(=O)N3CCN(c4ncccn4)CC3)c3ccccc3n2)c1` gave WT yeast gro inh inactive, PMI activator inactive, PMI act satM6P inactive, Lmaj promast inactive, m-calpain inh inactive and Rad51 HR inh inactive.
Cc1cc(NC(=O)CCCn2ccc([N+](=O)[O-])n2)n(Cc2ccc(F)cc2)n1 was read as WT yeast gro inh inactive, PMI activator inactive, PMI act satM6P inactive, Lmaj promast inactive and m-calpain inh inactive.
C/C(CCN1CCCCc2nc(C)c(C)cc21)=N\O[C@@H](C)CN1CCCCc2nc(C)c(C)cc21 was read as WT yeast gro inh inactive, PMI activator inactive, PMI act satM6P inactive, Lmaj promast 68, m-calpain inh inactive and Lmaj promast 1uM inactive.
Screening O=C(c1cccnc1Cl)N1CCOCC1 returned WT yeast gro inh inactive, PMI activator inactive, PMI act satM6P inactive, Lmaj promast inactive, m-calpain inh inactive and Rad51 HR inh inactive.
For O=C1CN(c2ccc(Cl)cc2)C2(CCCCC2)S1 the results were WT yeast gro inh inactive, PMI activator inactive, PMI act satM6P inactive, Lmaj promast 66, m-calpain inh inactive, Rad51 HR inh inactive and Lmaj promast 1uM inactive.
Screening Cc1ccc(/C=C\c2nccc3c2[nH]c2ccccc23)cc1 returned WT yeast gro inh inactive, PMI activator inactive, PMI act satM6P inactive, Lmaj promast 68, m-calpain inh inactive, Rad51 HR inh inactive and Lmaj promast 1uM inactive.
Screening N#Cc1ccc(Oc2ccc(-c3nc4ccccc4nc3-c3ccccc3)cc2)cc1C#N returned WT yeast gro inh inactive, PMI activator inactive, PMI act satM6P inactive, Lmaj promast 93, m-calpain inh inactive and Lmaj promast 1uM inactive.
`O=C(O)Cn1cc(/C=C/[N+](=O)[O-])c2ccccc21` gave WT yeast gro inh inactive, PMI activator inactive, PMI act satM6P inactive, Lmaj promast inactive, m-calpain inh inactive and Rad51 HR inh inactive.
CCn1cc([N+](=O)[O-])c(C(=O)N2N=C(c3ccc(OC)cc3OC)CC2c2ccccc2O)n1 (stereo not drawn) was read as WT yeast gro inh inactive, PMI activator inactive, PMI act satM6P inactive, Lmaj promast 60, m-calpain inh inactive, Rad51 HR inh inactive and Lmaj promast 1uM inactive.
For O=C(O)c1ccc(N/N=C/C2=Cc3ccccc3OC2)cc1 the results were m-calpain inh inactive and Rad51 HR inh inactive.
`Cc1cc(-c2ccccc2)oc(=O)c1NC(=O)c1ccccc1` gave WT yeast gro inh inactive, PMI activator inactive, PMI act satM6P inactive, Lmaj promast inactive, m-calpain inh inactive and Rad51 HR inh inactive.
For COc1ccc(C(C)C)cc1S(=O)(=O)N1CC(C)OC(C)C1 (stereo not drawn) the results were WT yeast gro inh inactive, PMI activator inactive, PMI act satM6P inactive, Lmaj promast inactive and m-calpain inh inactive.
`O=C(O)CCN1C(=O)c2ccc(NC(=O)Cc3ccc(Cl)cc3)cc2C1=O` gave WT yeast gro inh inactive, PMI activator inactive, PMI act satM6P inactive, Lmaj promast inactive and m-calpain inh inactive.
CC(C)c1nccn1S(=O)(=O)c1cccc([N+](=O)[O-])c1 was read as WT yeast gro inh inactive, PMI activator inactive, PMI act satM6P inactive, Lmaj promast 52, m-calpain inh inactive, Rad51 HR inh inactive and Lmaj promast 1uM inactive.
For N=c1c2c(n(Cc3ccccc3)c3c1CCC3)CCC2 the results were WT yeast gro inh 71, PMI activator inactive, PMI act satM6P inactive, Lmaj promast 100, m-calpain inh inactive, Rad51 HR inh inactive and Lmaj promast 1uM 94.
Screening N#C/C(C(=O)N1CCCCC1)=C1/N=C(N)c2ccccc21 returned WT yeast gro inh inactive, PMI activator inactive, PMI act satM6P inactive, Lmaj promast 61, m-calpain inh inactive, Rad51 HR inh inactive and Lmaj promast 1uM inactive.
